Experimental data published in ChEMBL document CHEMBL1152606, “Thienylhalomethylketones: Irreversible glycogen synthase kinase 3 inhibitors as useful pharmacological tools” (Bioorg Med Chem, 2009).
Activity calls are given as the source filed them. The rule behind the calls is not given here.

Columns and labels:
Rattus norvegicus [1] = species: Rattus norvegicus; test: Displacement of [3H]cystisine from alpha-BGTX sensitive nicotinic acetylcholine receptor in rat cerebral cortex; type: tissue-based; set-up: concentration or dose not given beside the values; settings: concentration not given here
[2] = molecular target: D(2) dopamine receptor (Homo sapiens) (UniProt P14416); test: Displacement of [3H]spiperone from human recombinant dopamine D2 receptor expressed in CHO cells at 10 uM; type: cell-based
How it was run: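 Human recombinant D2 receptor expressed in CHO cells; [3H]spiperone ligand at 0.3 nM; (+)-buctaclamol as reference compound.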

[3] = molecular target: Tyrosine-protein kinase ABL1 (Mus musculus) (UniProt P00520); test: Inhibition of mouse recombinant Abl expressed in Escherichia coli at 10 uM by fluorescence polarization
[4] = molecular target: Proto-oncogene tyrosine-protein kinase Src (Homo sapiens) (UniProt P12931); test: Inhibition of Src at 10 uM
[5] = system: 5-HT (non-selective) serotonin receptor (Rattus norvegicus); test: Inhibition of [3H]serotonine binding to non-selective 5-HT serotoninergic receptor in rat cerebral cortex at 10 uM
[6] = Displacement of [3H]QNB from muscarinic receptor at 10 uM
Rattus norvegicus [7] = species: Rattus norvegicus; test: Displacement of [3H]cystisine from alpha-BGTX insensitive nicotinic acetylcholine receptor in rat cerebral cortex at 10 uM; type: tissue-based
[8] = molecular target: Epidermal growth factor receptor (Homo sapiens) (UniProt P00533); test: Inhibition of EGFR in human A431 at 10 uM by liquid scintillation counting in presence of [33gammaP]ATP
How it was run: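 EGFR kinase from A-431 cells; substrate [γ33-P]ATP plus poly GAT (0.48 mg/mL); PD 153035 reference; product measured by liquid scintillation; compounds at 10 µM.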

Bos taurus = species: Bos taurus; test: Inhibition of bovine thymus p56LCK at 10 uM by liquid scintillation counting in presence of [33gammaP]ATP
How it was run: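 p56lck from bovine thymus; [γ33-P]ATP with polyGT (0.5 mg/mL) substrate; staurosporine reference; liquid scintillation read-out; compounds tested at 10 µM.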

Rattus norvegicus [9] = species: Rattus norvegicus; test: Inhibition of rat CAM2 at 10 uM by liquid scintillation counting in presence of [33gammaP]ATP
How it was run: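 CaM kinase II from rat brain; [γ33-P]ATP plus autocamtide-2 (5 µM); staurosporine reference; labelled autocamtide-2 counted by liquid scintillation; compounds at 10 µM.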

Rattus norvegicus [10] = species: Rattus norvegicus; test: Displacement of [3H]AMPA from AMPA receptor in rat cerebral cortex at 10 uM; type: tissue-based
[11] = molecular target: D(3) dopamine receptor (Homo sapiens) (UniProt P35462); test: Displacement of [3H]spiperone from human recombinant dopamine D3 receptor expressed in CHO cells at 10 uM; type: cell-based
How it was run: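 Human recombinant D3 receptor from CHO cells; [3H]spiperone 0.3 nM as ligand; (+)-buctaclamol reference compound.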

[12] = molecular target: Glutamate NMDA receptor (Rattus norvegicus) (UniProt P35439+Q00959+Q00960+Q00961+Q62645+Q8VHN2+Q9R1M7); test: Displacement of [3H]CGP39653 from NMDA receptor in rat cerebral cortex at 10 uM; type: tissue-based
Rattus norvegicus [13] = species: Rattus norvegicus; test: Inhibition of rat recombinant MAPK at 10 uM by liquid scintillation counting in presence of [33gammaP]ATP
How it was run: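 Rat recombinant ERK42 MAP kinase expressed in E. coli; [γ33-P]ATP with MBP (0.5 mg/mL); staurosporine reference; liquid scintillation read-out; 10 µM compound.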

[14] = molecular target: Insulin receptor (Homo sapiens) (UniProt P06213); test: Inhibition of human recombinant IR at 10 uM by liquid scintillation counting in presence of [33gammaP]ATP
How it was run: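 Human recombinant insulin receptor kinase; [γ33-P]ATP plus poly GT (0.03 mg/mL); staurosporine reference; liquid scintillation detection; 10 µM compound.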

[15] = molecular target: T1, Alpha-2A adrenergic receptor (Rattus norvegicus) (UniProt P22909); test: Displacement of [3H]RX821002 from alpha2 adrenoceptor in rat cerebral cortex at 10 uM; type: tissue-based
T1 sequence (whole entry): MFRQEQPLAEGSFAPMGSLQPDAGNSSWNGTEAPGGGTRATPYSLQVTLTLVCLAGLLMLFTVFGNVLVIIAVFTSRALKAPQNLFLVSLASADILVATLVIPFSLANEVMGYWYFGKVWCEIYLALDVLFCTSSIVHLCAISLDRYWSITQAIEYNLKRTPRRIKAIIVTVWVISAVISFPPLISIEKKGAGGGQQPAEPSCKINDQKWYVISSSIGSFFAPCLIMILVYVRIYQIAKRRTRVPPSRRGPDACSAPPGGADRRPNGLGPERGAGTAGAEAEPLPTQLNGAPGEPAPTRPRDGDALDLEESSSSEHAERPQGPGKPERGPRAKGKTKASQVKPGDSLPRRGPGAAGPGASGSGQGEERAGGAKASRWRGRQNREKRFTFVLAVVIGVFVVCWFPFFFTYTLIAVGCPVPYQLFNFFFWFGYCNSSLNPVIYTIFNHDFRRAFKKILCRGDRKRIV
How it was run: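 Rat cerebral cortex source; [3H]RX 821002 ligand at 0.5 nM; yohimbine as reference compound; non-selective alpha-2 site.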

[16] = molecular target: Dual specificity mitogen-activated protein kinase kinase 1 (Oryctolagus cuniculus) (UniProt P29678); test: Inhibition of rabbit recombinant MEK1 expressed in Escherichia coli at 10 uM by liquid scintillation counting in presence of [33gammaP]ATP
How it was run: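 Rabbit recombinant MEK1 from E. coli; ATP plus unactivated MAP kinase (0.01 mg/mL) as substrate; staurosporine reference; liquid scintillation detection; 10 µM.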

[17] = molecular target: Glycogen synthase kinase-3 beta (Homo sapiens, UniProt P49841); test: Inhibition of GSK3-beta by liquid scintillation counting
How it was run: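 GSK-3β enzyme incubated with test compound at various concentrations, GS-1 peptide substrate (15 mM as printed), 15 μM ATP plus 0.2 μCi [γ-32P]ATP, in 50 mM Tris pH 7.5, 10 mM MgCl2, 1 mM EGTA, 1 mM EDTA; 20 min at 37 °C. Aliquots spotted on P81 phosphocellulose, washed in 1% phosphoric acid, counted by liquid scintillation.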

[18] = molecular target: Glycogen synthase kinase-3 beta (Mus musculus) (UniProt Q9WV60); test: Inhibition of GSK-3-beta-mediated tau phosphorylation in mouse granule cerebellar neurons cells after 16 hrs by Western blot
How it was run: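 Cerebellar granule neurons from P6 mice, plated on poly-L-lysine and grown 48 h in serum-free neurobasal/B-27 with 12.5 mM KCl; compounds 0.5–25 µM; LiCl 10 mM positive control with excess myo-inositol; lysates blotted with PHF-1 and Tau-1, normalised to β-actin, densitometry; mean of three experiments, control = 100 r.u.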

Sequence of Epidermal growth factor receptor (Homo sapiens) (P00533 whole entry): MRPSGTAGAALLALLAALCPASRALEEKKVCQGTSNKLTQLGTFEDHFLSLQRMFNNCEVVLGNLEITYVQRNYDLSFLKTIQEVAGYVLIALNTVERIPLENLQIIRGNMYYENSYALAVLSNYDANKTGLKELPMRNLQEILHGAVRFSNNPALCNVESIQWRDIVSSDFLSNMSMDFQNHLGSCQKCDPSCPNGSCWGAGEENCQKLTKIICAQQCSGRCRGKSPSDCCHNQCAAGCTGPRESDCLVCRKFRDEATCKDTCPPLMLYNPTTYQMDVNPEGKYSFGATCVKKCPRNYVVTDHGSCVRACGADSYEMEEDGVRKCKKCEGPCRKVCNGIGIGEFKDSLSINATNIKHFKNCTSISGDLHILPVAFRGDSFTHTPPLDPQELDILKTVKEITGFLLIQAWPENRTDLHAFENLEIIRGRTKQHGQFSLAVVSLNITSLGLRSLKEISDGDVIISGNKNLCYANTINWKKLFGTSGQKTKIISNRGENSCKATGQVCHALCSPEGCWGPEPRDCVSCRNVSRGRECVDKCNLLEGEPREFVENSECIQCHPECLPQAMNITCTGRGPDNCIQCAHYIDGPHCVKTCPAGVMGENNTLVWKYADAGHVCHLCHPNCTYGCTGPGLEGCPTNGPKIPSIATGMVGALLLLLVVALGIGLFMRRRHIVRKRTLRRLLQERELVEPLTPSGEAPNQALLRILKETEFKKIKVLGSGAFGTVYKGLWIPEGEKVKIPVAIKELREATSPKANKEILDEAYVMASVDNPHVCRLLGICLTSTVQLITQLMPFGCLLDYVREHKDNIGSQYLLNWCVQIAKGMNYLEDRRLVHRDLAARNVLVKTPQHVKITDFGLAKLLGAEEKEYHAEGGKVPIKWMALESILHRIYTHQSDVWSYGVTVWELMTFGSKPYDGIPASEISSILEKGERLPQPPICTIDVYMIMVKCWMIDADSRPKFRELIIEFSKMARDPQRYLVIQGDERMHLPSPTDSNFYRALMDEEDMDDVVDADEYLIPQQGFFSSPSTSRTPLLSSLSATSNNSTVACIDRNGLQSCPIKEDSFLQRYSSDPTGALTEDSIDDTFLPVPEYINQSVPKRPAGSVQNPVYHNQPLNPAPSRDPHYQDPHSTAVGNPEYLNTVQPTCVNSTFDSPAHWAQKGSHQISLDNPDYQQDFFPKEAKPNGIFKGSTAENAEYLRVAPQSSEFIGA
Sequence of D(2) dopamine receptor (Homo sapiens) (P14416 whole entry): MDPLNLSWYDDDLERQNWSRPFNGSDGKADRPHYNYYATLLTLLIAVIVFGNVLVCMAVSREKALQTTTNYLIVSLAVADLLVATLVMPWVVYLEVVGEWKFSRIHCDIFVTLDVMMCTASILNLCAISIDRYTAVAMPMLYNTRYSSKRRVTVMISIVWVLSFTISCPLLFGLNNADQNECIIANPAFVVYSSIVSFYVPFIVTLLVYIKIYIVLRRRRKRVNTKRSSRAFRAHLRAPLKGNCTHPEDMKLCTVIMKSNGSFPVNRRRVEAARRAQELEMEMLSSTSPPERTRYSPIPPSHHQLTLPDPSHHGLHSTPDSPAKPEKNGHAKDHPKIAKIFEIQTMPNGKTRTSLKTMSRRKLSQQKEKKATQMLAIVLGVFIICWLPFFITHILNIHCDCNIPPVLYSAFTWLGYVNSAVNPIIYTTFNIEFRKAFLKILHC
Sequence of Tyrosine-protein kinase ABL1 (Mus musculus) (P00520 whole entry): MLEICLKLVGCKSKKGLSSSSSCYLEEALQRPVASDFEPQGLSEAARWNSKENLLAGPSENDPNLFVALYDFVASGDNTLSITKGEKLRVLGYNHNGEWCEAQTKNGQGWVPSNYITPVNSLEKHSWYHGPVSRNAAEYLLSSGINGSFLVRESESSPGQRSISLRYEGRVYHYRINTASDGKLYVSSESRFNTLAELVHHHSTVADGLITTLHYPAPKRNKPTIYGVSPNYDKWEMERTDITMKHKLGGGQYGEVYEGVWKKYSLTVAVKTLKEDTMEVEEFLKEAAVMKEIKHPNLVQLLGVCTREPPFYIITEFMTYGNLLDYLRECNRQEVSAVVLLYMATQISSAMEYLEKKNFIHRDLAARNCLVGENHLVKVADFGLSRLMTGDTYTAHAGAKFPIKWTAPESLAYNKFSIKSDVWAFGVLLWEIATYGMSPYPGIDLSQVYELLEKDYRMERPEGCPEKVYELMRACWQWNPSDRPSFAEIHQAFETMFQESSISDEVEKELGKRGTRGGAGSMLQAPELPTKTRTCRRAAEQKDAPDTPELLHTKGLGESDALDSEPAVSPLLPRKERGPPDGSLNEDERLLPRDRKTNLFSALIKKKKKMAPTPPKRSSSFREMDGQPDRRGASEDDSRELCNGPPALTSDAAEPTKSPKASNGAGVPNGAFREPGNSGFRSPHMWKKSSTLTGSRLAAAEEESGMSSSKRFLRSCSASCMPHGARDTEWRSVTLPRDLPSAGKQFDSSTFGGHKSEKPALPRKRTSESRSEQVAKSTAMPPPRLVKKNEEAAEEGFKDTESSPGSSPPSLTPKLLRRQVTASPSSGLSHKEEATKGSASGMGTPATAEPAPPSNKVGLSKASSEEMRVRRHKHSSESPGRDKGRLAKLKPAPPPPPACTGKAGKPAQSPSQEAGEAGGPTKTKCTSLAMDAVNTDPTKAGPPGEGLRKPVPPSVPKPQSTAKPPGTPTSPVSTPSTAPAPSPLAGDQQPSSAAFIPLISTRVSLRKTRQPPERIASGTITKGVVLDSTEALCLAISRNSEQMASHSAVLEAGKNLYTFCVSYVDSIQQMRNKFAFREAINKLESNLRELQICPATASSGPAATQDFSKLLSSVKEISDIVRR
Sequence of Proto-oncogene tyrosine-protein kinase Src (Homo sapiens) (P12931 2-536 limits assumed): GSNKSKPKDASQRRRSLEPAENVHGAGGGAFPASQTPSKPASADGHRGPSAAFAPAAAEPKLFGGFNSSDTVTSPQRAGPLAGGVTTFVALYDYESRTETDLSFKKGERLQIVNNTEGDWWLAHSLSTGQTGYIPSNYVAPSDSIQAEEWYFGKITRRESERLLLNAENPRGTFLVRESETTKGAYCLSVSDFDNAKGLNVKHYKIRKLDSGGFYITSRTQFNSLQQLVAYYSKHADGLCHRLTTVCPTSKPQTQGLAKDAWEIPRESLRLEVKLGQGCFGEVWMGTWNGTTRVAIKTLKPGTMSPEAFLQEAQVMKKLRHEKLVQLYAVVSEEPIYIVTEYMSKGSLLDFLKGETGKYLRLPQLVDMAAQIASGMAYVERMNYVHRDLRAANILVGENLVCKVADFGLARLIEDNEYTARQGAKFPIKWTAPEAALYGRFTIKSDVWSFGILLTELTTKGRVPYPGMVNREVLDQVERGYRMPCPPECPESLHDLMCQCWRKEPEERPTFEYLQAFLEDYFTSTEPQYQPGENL
Sequence of Insulin receptor (Homo sapiens) (P06213 28-758 limits assumed): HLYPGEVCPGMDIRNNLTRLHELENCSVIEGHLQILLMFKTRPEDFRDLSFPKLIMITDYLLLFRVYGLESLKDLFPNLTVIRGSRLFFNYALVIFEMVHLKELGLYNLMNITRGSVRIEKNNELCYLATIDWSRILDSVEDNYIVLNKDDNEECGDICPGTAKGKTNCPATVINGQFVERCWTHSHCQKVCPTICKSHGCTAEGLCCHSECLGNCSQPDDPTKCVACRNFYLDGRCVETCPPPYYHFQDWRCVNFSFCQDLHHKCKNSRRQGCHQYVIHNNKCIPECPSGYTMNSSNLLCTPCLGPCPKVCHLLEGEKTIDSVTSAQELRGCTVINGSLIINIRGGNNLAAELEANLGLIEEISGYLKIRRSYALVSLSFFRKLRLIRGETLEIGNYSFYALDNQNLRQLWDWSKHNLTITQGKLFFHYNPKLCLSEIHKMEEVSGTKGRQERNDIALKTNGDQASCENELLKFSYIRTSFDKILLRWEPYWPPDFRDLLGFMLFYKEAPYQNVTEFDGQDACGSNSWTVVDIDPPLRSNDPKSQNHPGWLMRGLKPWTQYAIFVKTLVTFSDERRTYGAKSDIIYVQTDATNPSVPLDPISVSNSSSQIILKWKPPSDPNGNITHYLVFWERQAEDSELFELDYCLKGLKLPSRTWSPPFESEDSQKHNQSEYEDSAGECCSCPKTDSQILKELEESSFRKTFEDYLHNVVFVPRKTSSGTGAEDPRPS
Sequence of Insulin receptor (Homo sapiens) (P06213 763-1382 limits assumed): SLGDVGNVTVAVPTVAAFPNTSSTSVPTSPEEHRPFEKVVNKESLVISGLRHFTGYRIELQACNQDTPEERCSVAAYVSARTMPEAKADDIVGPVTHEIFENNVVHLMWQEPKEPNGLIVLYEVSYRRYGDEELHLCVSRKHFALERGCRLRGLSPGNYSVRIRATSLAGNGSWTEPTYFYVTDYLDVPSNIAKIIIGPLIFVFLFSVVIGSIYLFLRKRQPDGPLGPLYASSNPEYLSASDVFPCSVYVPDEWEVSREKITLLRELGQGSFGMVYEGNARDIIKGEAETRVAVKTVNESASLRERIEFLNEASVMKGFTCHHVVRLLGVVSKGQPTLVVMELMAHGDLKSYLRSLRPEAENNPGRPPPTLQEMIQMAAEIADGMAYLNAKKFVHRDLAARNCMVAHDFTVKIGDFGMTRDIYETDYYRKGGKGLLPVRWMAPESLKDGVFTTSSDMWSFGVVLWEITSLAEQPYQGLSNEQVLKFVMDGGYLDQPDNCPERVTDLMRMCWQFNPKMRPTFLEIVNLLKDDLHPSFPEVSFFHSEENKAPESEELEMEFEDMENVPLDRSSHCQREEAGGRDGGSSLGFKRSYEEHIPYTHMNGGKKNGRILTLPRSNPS
Sequence of D(3) dopamine receptor (Homo sapiens) (P35462 whole entry): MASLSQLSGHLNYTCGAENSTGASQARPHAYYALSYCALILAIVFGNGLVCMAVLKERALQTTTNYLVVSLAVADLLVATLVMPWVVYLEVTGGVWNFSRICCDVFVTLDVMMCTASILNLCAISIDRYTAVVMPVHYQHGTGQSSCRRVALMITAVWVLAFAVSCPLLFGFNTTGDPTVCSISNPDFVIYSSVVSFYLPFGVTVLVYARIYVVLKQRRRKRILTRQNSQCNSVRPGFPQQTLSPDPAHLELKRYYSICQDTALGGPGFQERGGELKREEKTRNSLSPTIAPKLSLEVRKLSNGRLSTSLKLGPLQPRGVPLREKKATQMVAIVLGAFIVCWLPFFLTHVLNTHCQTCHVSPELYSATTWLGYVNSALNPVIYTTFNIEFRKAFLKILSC

Row | Compound | inhibition (Rattus norvegicus [1]) [%] | inhibition [2] [%] | inhibition [3] [%] | inhibition [5] [%] | inhibition [6] [%] | inhibition (Rattus norvegicus [7]) [%] | inhibition [8] [%] | inhibition (Bos taurus) [%] | inhibition (Rattus norvegicus [9]) [%] | inhibition (Rattus norvegicus [10]) [%] | inhibition [11] [%] | inhibition [12] [%] | inhibition (Rattus norvegicus [13]) [%] | inhibition [14] [%] | inhibition [15] [%] | inhibition [16] [%] | IC50 [17] [µM] | further results
1 | Cc1sc(C(=O)CCl)cc1C(=O)CCl | < 10 | < 10 | < 10 | < 10 | < 10 | < 10 | 25 | 17 | < 10 | < 10 | < 10 | < 10 | < 10 | 12 | < 10 | < 10 |  | inhibition [4]: 54%
2 | O=C(CCl)c1cc(Cl)sc1Cl | < 10 | < 10 | < 10 | 12 | < 10 | < 10 | < 10 | 41 | 10 | 17 | < 10 | < 10 | < 10 | < 10 | < 10 | < 10 |  | inhibition [4]: 12%
3 | c1ccc(-c2nc(-c3ccccc3)n(-c3ccccc3)n2)cc1 |  |  |  |  |  |  |  |  |  |  |  |  |  |  |  |  | > 100 | 
4 | CC(=O)c1csc(C(=O)CCl)c1 | < 10 | < 10 | < 10 | < 10 | < 10 | 17 | < 10 | < 10 | < 10 | < 10 | < 10 | < 10 | < 10 | < 10 | < 10 | 12 |  | inhibition [4]: 22%
5 | OC(CCl)c1sc(Br)c(Br)c1Br (stereo not drawn) |  |  |  |  |  |  |  |  |  |  |  |  |  |  |  |  | 75 | 
6 | O=C(CBr)c1scc(Br)c1Br | < 10 | < 10 | < 10 | < 10 | < 10 | 22 | 17 | < 10 | < 10 | < 10 | < 10 | < 10 | < 10 | < 10 | < 10 | < 10 | 1 | inhibition [4]: 66%
7 | O=C(CBr)c1ccc(Br)s1 |  |  |  |  |  |  |  |  |  |  |  |  |  |  |  |  | 1 | 
8 | O=Cc1cccs1 [2-THIOPHENENECARBOXALDEHYDE] |  |  |  |  |  |  |  |  |  |  |  |  |  |  |  |  | > 100 | 
9 | CCSC1=NC(c2ccccc2)=NN(c2ccccc2)c2ccccc21 |  |  |  |  |  |  |  |  |  |  |  |  |  |  |  |  | > 100 | 
10 | COc1cc2c(cc1OC)C(=O)CC2 |  |  |  |  |  |  |  |  |  |  |  |  |  |  |  |  | > 100 | 
11 | CC(=O)c1ccccc1 [ACETOPHENONE] |  |  |  |  |  |  |  |  |  |  |  |  |  |  |  |  | > 100 | 
12 | CC(=O)c1ccc(Cl)cc1 |  |  |  |  |  |  |  |  |  |  |  |  |  |  |  |  | > 100 | 
13 | CCOC(=O)c1cccs1 |  |  |  |  |  |  |  |  |  |  |  |  |  |  |  |  | > 100 | 
14 | O=C(CBr)c1sc(Br)cc1Br |  |  |  |  |  |  |  |  |  |  |  |  |  |  |  |  | 1 | 
15 | O=C(CCl)c1cscc1Cl | < 10 | 13 | < 10 | < 10 | < 10 | < 10 | < 10 | 31 | < 10 | < 10 | < 10 | 16 | < 10 | < 10 | < 10 | < 10 |  | Activity [18]: Active; inhibition [4]: 24%
16 | O=C(CCCCl)c1ccc(Br)s1 |  |  |  |  |  |  |  |  |  |  |  |  |  |  |  |  | > 100 | 
17 | O=C(CCl)c1scc(Br)c1Br | < 10 | < 10 | < 10 | < 10 | 11 | < 10 | < 10 | 20 | < 10 | < 10 | 12 | < 10 | < 10 | < 10 | < 10 | < 10 |  | 
18 | O=Cc1cc(Br)c(Br)s1 |  |  |  |  |  |  |  |  |  |  |  |  |  |  |  |  | > 100 | 
19 | N=C(c1ccccc1Cl)c1ccccc1N(NC(=O)c1ccccc1)c1ccccc1 |  |  |  |  |  |  |  |  |  |  |  |  |  |  |  |  | > 100 | 
20 | CCOC(=O)c1sc(C)c(C)c1O |  |  |  |  |  |  |  |  |  |  |  |  |  |  |  |  | > 100 | 
21 | O=C(CCCCl)c1ccc(Cl)s1 |  |  |  |  |  |  |  |  |  |  |  |  |  |  |  |  | > 100 | 
22 | O=C(CBr)c1cc(Br)c(Br)s1 | < 10 | < 10 | < 10 | < 10 | < 10 | < 10 | < 10 | < 10 | < 10 | < 10 | < 10 | < 10 | < 10 | 12 | < 10 | < 10 | 1 | inhibition [4]: 76%
23 | CC(N)Cc1cc(Cl)cs1 (stereo not drawn) |  |  |  |  |  |  |  |  |  |  |  |  |  |  |  |  | > 100 | 
24 | O=Nn1c2ccccc2c2cc(Cl)ccc21 |  |  |  |  |  |  |  |  |  |  |  |  |  |  |  |  | > 100 | 
25 | O=C(CCCCl)c1cc(Cl)sc1Cl |  |  |  |  |  |  |  |  |  |  |  |  |  |  |  |  | > 100 | 
26 | O=C(CCl)c1ccc(Br)s1 | < 10 | < 10 | < 10 | < 10 | < 10 | < 10 | < 10 | < 10 | 16 | < 10 | < 10 | < 10 | < 10 | < 10 | < 10 | < 10 |  | Activity [18]: Active; inhibition [4]: 19%
27 | O=C(CCl)c1ccc(Cl)s1 | < 10 | < 10 | < 10 | < 10 | < 10 | < 10 | < 10 | < 10 | < 10 | 17 | < 10 | < 10 | < 10 | < 10 | < 10 | < 10 |  | Activity [18]: Active; inhibition [4]: < 10%
28 | CCOC(=O)c1sc(SC(C)=O)cc1O |  |  |  |  |  |  |  |  |  |  |  |  |  |  |  |  | 25 | 
29 | O=C(Nn1c2ccccc2c2ccccc21)c1ccccc1 |  |  |  |  |  |  |  |  |  |  |  |  |  |  |  |  | > 100 | 
30 | CCOC(=O)c1ccccc1 [ETHYL BENZOATE] |  |  |  |  |  |  |  |  |  |  |  |  |  |  |  |  | > 100 | 
